The source made the active and inactive calls. The calls are words filed in the database; no cut-off is given here.
Experiments:
[1] = system: U-251; assay: Growth inhibition of human U251 cells after 48 hrs by sulforhodamine B assay; type: functional; conditions: U-251, 48 h
Procedure, shortened: (§1)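 Tumour lines from NCI and Vero from the Rio de Janeiro Cell Bank, grown in RPMI 1640 with 5% fetal bovine serum, with penicillin:streptomycin added to experimental cultures. Each compound was tested at four 10-fold dilutions; sulforhodamine B staining at time zero and 48 h. Proliferation was calculated against T0 and drug-free controls, and GI50 came from sigmoidal regression of the concentration-response curves. Representative experiment in triplicate.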

[2] = Growth inhibition of human UACC62 cells after 48 hrs by sulforhodamine B assay; type: functional; conditions: UACC-62, 48 h; procedure, shortened: as §1
[3] = system: MCF7; assay: Growth inhibition of human MCF7 cells after 48 hrs by sulforhodamine B assay; type: functional; conditions: MCF7, 48 h; procedure, shortened: as §1
[4] = Growth inhibition of human NCI-ADR-RES cells after 48 hrs by sulforhodamine B assay; type: functional; procedure, shortened: as §1
[5] = system: NCI-H460; assay: Growth inhibition of human NCI-H460 cells after 48 hrs by sulforhodamine B assay; type: functional; conditions: NCI-H460, 48 h; procedure, shortened: as §1
[6] = system: 786-0; assay: Growth inhibition of human 786-0 cells after 48 hrs by sulforhodamine B assay; type: functional; conditions: 786-0, 48 h; procedure, shortened: as §1
[7] = system: PC-3; assay: Growth inhibition of human PC3 cells after 48 hrs by sulforhodamine B assay; type: functional; conditions: PC-3, 48 h; procedure, shortened: as §1
[8] = Growth inhibition of human OVCAR3 cells after 48 hrs by sulforhodamine B assay; type: functional; conditions: OVCAR-3, 48 h; procedure, shortened: as §1
[9] = system: HT-29; assay: Growth inhibition of human HT-29 cells after 48 hrs by sulforhodamine B assay; type: functional; conditions: HT-29, 48 h; procedure, shortened: as §1
[10] = system: K562; assay: Growth inhibition of human K562 cells after 48 hrs by sulforhodamine B assay; type: functional; conditions: K562, 48 h; procedure, shortened: as §1
[11] = (§2) Growth inhibition of African green monkey Vero cells after 48 hrs by sulforhodamine B assay; type: cell-based; conditions: chlorocebus sabaeus, Vero cells; procedure, shortened: as §1
[12] = system: Vero; assay: as §2; type: cell-based; conditions: chlorocebus sabaeus, vero, 48 h; procedure, shortened: as §1
[13] = system: PC-3; assay: Cytotoxicity against human PC3 cells assessed as cell death after 48 hrs by sulforhodamine B assay; type: functional
Procedure, shortened: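 NCI-supplied tumour cells in RPMI 1640 with 5% fetal bovine serum; experimental cultures also had penicillin:streptomycin. Cells were exposed for 48 h to four 10-fold concentrations (0.25 to 250 […]), with readings at time zero and at 48 h. LC50 (concentration giving 50% cell death) came from sigmoidal regression of concentration–response curves.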

[14] = Ratio of compound GI50 to paclitaxel GI50 for African green monkey Vero cells; type: ADME, cell-based; conditions: chlorocebus sabaeus, read-out: RatioGI50

## COc1ccc(/C=N/NC(=S)NC(C)(C)[C@H]2CC=C(C)CC2)cc1
[1]
  GI50: 11.4 µM
  TGI: 71.9 µM
[2]
  GI50: 13.3 µM
  TGI: 70.4 µM
[3]
  GI50: 31.2 µM
  TGI: 37.7 µM
[4]
  GI50: 43.8 µM
  TGI: 50.4 µM
[5]
  GI50: 22.5 µM
  TGI: 47.8 µM
[6]
  GI50: 8.9 µM
  TGI: 29.6 µM
[7]
  GI50: < 0.04 µM
  TGI: 1.2 µM
[8]
  GI50: 7.9 µM
  TGI: 21.2 µM
[9]
  GI50: 8.4 µM
  TGI: 33.6 µM
[10]
  GI50: 1.5 µM
  TGI: 30.7 µM
[11]
  GI50 at 48 h: 12.2 µM
[12]
  TGI: 70.1 µM
[13]
  Activity: Active

## CC1=CC[C@H](C(C)(C)NC(=S)N/N=C/c2ccccc2)CC1
[1]
  GI50: 26.3 µM
  TGI: 71.4 µM
[2]
  GI50: 31.6 µM
  TGI: > 100 µM
[3]
  GI50: 8.4 µM
  TGI: 84.4 µM
[4]
  GI50: > 100 µM
  TGI: > 100 µM
[5]
  GI50: 13 µM
  TGI: 53.9 µM
[6]
  GI50: 9.9 µM
  TGI: 67 µM
[7]
  GI50: 1.3 µM
  TGI: 5.7 µM
[8]
  GI50: 8.7 µM
  TGI: 20.6 µM
[9]
  GI50: 8.8 µM
  TGI: 22.2 µM
[10]
  GI50: 6.3 µM
  TGI: 47.6 µM
[11]
  GI50 at 48 h: 20.5 µM
[12]
  TGI: > 100 µM
[13]
  Activity: Active

## CC1=CC[C@H](C(C)(C)NC(=S)N/N=C/c2ccco2)CC1
[1]
  GI50: 9.7 µM
  TGI: 81.5 µM
[2]
  GI50: 10.7 µM
  TGI: 14.1 µM
[3]
  GI50: 9.3 µM
  TGI: 53.7 µM
[4]
  GI50: 9.8 µM
  TGI: 14.1 µM
[5]
  GI50: 13.5 µM
  TGI: 10.8 µM
[6]
  GI50: 11.7 µM
  TGI: 9.8 µM
[7]
  GI50: 13.5 µM
  TGI: 27.2 µM
[8]
  GI50: 10.8 µM
  TGI: 13.8 µM
[9]
  GI50: 7.2 µM
  TGI: 26.9 µM
[10]
  GI50: 0.1 µM
  TGI: > 100 µM
[11]
  GI50 at 48 h: 5.1 µM
[12]
  TGI: 14.7 µM

## CC1=CC[C@H](C(C)(C)NC(=S)N/N=C/c2ccccc2[N+](=O)[O-])CC1
[1]
  GI50: 20.2 µM
  TGI: > 100 µM
[2]
  GI50: 10.6 µM
  TGI: 92.2 µM
[3]
  GI50: 1.2 µM
  TGI: 94.7 µM
[4]
  GI50: 19.2 µM
  TGI: > 100 µM
[5]
  GI50: 5 µM
  TGI: 32.7 µM
[6]
  GI50: 68.5 µM
  TGI: > 100 µM
[7]
  GI50: 1.7 µM
  TGI: 6.4 µM
[8]
  GI50: 8.5 µM
  TGI: 25.8 µM
[9]
  GI50: 7.9 µM
  TGI: 70.8 µM
[10]
  GI50: 0.3 µM
  TGI: > 100 µM
[11]
  GI50 at 48 h: 21.6 µM
[12]
  TGI: > 100 µM
[13]
  Activity: Active

## CC1=CC[C@H](C(C)(C)NC(=S)N/N=C/c2ccccc2O)CC1
[1]
  GI50: 6.4 µM
  TGI: 10.6 µM
[2]
  GI50: 2.8 µM
  TGI: 10.8 µM
[3]
  GI50: 2.2 µM
  TGI: 17.5 µM
[4]
  GI50: 3.7 µM
  TGI: 10.9 µM
[5]
  GI50: 1.9 µM
  TGI: 8.4 µM
[6]
  GI50: 4.6 µM
  TGI: 12.1 µM
[7]
  GI50: < 0.04 µM
  TGI: 0.9 µM
[8]
  GI50: 5.5 µM
  TGI: 11.8 µM
[9]
  GI50: 10.9 µM
  TGI: 16.6 µM
[10]
  GI50: 0.8 µM
  TGI: > 100 µM
[11]
  GI50 at 48 h: 3.1 µM
[12]
  TGI: 11.2 µM
[13]; PC-3, 48 h, read-out: LC50 (the source's name)
  CC50: 12.3 µM
[14]
  selectivity ratio: 100

## CC1=CC[C@H](C(C)(C)NC(=S)N/N=C/c2ccc(O)cc2)CC1
[1]
  GI50: > 100 µM
  TGI: > 100 µM
[2]
  GI50: > 100 µM
  TGI: > 100 µM
[3]
  GI50: > 100 µM
  TGI: > 100 µM
[4]
  GI50: 82.1 µM
  TGI: > 100 µM
[5]
  GI50: > 100 µM
  TGI: > 100 µM
[6]
  GI50: > 100 µM
  TGI: > 100 µM
[7]
  GI50: 0.6 µM
  TGI: 53.8 µM
[8]
  GI50: > 100 µM
  TGI: > 100 µM
[9]
  GI50: > 100 µM
  TGI: > 100 µM
[10]
  GI50: > 100 µM
  TGI: > 100 µM
[11]
  GI50 at 48 h: > 100 µM
[12]
  TGI: > 100 µM

## CC1=CC[C@H](C(C)(C)NC(=S)N/N=C/c2ccccc2Cl)CC1
[1]
  GI50: 80.6 µM
  TGI: > 100 µM
[2]
  GI50: 19.3 µM
  TGI: 98 µM
[3]
  GI50: 11 µM
  TGI: 98.3 µM
[4]
  GI50: 75 µM
  TGI: > 100 µM
[5]
  GI50: 64.5 µM
  TGI: 81 µM
[6]
  GI50: 85.5 µM
  TGI: > 100 µM
[7]
  GI50: 0.05 µM
  TGI: 0.7 µM
[8]
  GI50: 15.1 µM
  TGI: 83.6 µM
[9]
  GI50: 71.3 µM
  TGI: > 100 µM
[10]
  GI50: 5.6 µM
  TGI: 66.2 µM
[11]
  GI50 at 48 h: 74.6 µM
[12]
  TGI: > 100 µM

## COc1ccc(/C(C)=N/NC(=S)NC(C)(C)[C@H]2CC=C(C)CC2)cc1
[1]
  GI50: 43.4 µM
  TGI: > 100 µM
[2]
  GI50: 95.3 µM
  TGI: > 100 µM
[3]
  GI50: 5 µM
  TGI: > 100 µM
[4]
  GI50: > 100 µM
  TGI: > 100 µM
[5]
  GI50: 90.6 µM
  TGI: > 100 µM
[6]
  GI50: > 100 µM
  TGI: > 100 µM
[7]
  GI50: 83.6 µM
  TGI: > 100 µM
[8]
  GI50: 74.9 µM
  TGI: > 100 µM
[9]
  GI50: 18.7 µM
  TGI: > 100 µM
[10]
  GI50: 54 µM
  TGI: > 100 µM
[11]
  GI50 at 48 h: > 100 µM
[12]
  TGI: > 100 µM

## CC1=CC[C@H](C(C)(C)NC(=S)N/N=C/c2ccc[nH]2)CC1
[1]
  GI50: 0.08 µM
  TGI: 3.9 µM
[2]
  GI50: 14.8 µM
  TGI: 49.9 µM
[3]
  GI50: 3.9 µM
  TGI: 11.5 µM
[4]
  GI50: 78 µM
  TGI: > 100 µM
[5]
  GI50: 18 µM
  TGI: 57.5 µM
[6]
  GI50: 20.8 µM
  TGI: > 100 µM
[7]
  GI50: 2.8 µM
  TGI: > 100 µM
[8]
  GI50: 33.5 µM
  TGI: > 100 µM
[9]
  GI50: 27.5 µM
  TGI: > 100 µM
[10]
  GI50: 23.4 µM
  TGI: > 100 µM
[11]
  GI50 at 48 h: 20.5 µM
[12]
  TGI: > 100 µM

## CC1=CC[C@H](C(C)(C)NC(=S)N/N=C/c2ccc(N(C)C)cc2)CC1
[1]
  GI50: 57.7 µM
  TGI: > 100 µM
[2]
  GI50: 45.1 µM
  TGI: > 100 µM
[3]
  GI50: 26.8 µM
  TGI: > 100 µM
[4]
  GI50: > 100 µM
  TGI: > 100 µM
[5]
  GI50: 53.4 µM
  TGI: > 100 µM
[6]
  GI50: 87 µM
  TGI: > 100 µM
[7]
  GI50: < 0.04 µM
  TGI: < 0.7 µM
[8]
  GI50: > 100 µM
  TGI: > 100 µM
[9]
  GI50: 46.5 µM
  TGI: > 100 µM
[10]
  GI50: 22.6 µM
  TGI: > 100 µM
[11]
  GI50 at 48 h: 75.6 µM
[12]
  TGI: > 100 µM
[13]
  Activity: Active

## CC1=CC[C@H](C(C)(C)NC(=S)N/N=C/c2ccc(F)cc2)CC1
[1]
  GI50: > 100 µM
  TGI: > 100 µM
[2]
  GI50: > 100 µM
  TGI: > 100 µM
[3]
  GI50: > 100 µM
  TGI: > 100 µM
[4]
  GI50: > 100 µM
  TGI: > 100 µM
[5]
  GI50: > 100 µM
  TGI: > 100 µM
[6]
  GI50: > 100 µM
  TGI: > 100 µM
[7]
  GI50: < 0.04 µM
  TGI: < 0.9 µM
[8]
  GI50: > 100 µM
  TGI: > 100 µM
[9]
  GI50: > 100 µM
  TGI: > 100 µM
[10]
  GI50: > 100 µM
  TGI: > 100 µM
[11]
  GI50 at 48 h: > 100 µM
[12]
  TGI: > 100 µM
